Laboratory results reported in ChEMBL document CHEMBL1148191, “2-Hydroxymethyl-3,4-dihydroxy-6-methyl-pyrrolidine (6-deoxy-DMDP), an alkaloid beta-mannosidase inhibitor from seeds of Angylocalyx pynaertii” (J Nat Prod, 1993).
Active and inactive are the calls of the source. The calls are words filed in the database; no cut-off is given here.

Columns and labels:
Canavalia ensiformis = assay: Inhibition of jack beans alpha-mannosidase
Summary of the method: (§1)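 Commercial arylglycosidases, with α-L-fucosidase from bovine kidney. Activity was measured colorimetrically as p-nitrophenol released from the matching p-nitrophenyl glycoside substrate.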

Saccharomyces cerevisiae = assay: Inhibition of yeast alpha-glucosidase; summary of the method: as §1
Prunus dulcis = assay: Inhibition of almonds beta-glucosidase; summary of the method: as §1
[1] = target: T1, Exo-1,4-beta-xylosidase xlnD (Aspergillus niger) (UniProt O00089); assay: Inhibition of Aspergillus niger beta-xylosidase; summary of the method: as §1
T1 sequence (whole entry): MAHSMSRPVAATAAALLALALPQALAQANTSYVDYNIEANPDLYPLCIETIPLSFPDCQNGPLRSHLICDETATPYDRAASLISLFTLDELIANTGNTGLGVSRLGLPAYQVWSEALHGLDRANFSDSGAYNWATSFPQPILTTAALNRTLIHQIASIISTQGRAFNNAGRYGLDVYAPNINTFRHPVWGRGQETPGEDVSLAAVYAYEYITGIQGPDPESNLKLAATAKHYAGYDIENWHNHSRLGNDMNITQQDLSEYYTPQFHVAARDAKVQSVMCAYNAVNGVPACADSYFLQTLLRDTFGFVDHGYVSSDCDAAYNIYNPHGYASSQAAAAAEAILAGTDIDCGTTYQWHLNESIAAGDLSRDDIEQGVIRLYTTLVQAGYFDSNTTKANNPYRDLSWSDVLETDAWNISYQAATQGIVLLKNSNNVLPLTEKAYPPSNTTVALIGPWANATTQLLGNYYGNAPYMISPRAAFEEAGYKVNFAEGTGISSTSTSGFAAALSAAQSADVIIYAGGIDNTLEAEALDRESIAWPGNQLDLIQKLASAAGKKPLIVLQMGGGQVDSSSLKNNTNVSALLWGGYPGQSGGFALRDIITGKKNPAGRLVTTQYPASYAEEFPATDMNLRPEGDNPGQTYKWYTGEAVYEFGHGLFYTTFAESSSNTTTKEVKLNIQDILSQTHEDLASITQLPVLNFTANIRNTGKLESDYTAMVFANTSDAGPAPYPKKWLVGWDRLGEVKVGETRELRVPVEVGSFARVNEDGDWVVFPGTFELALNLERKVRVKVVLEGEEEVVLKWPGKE

[2] = target: T2, Beta-galactosidase (Bos taurus) (UniProt Q58D55); assay: Inhibition of bovine liver beta-galactosidase; summary of the method: as §1
T2 sequence (whole entry): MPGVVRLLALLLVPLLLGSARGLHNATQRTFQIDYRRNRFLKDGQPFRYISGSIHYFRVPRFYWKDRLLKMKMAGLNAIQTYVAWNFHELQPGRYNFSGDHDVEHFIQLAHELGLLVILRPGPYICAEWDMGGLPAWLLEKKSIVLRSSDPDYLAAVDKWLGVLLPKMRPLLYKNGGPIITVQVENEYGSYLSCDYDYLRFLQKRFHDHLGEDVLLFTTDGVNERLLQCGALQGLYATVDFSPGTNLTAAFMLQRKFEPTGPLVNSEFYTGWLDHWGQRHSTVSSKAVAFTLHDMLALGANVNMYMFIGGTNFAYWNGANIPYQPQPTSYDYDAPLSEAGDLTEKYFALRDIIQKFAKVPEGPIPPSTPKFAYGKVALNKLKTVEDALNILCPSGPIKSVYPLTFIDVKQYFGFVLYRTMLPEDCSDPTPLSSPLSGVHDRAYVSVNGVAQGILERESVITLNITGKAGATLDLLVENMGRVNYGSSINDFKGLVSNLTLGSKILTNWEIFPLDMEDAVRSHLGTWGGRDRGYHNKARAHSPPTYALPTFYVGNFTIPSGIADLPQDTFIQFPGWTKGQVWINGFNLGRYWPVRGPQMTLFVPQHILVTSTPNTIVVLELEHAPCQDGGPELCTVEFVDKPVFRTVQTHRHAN

[3] = target: T3, Beta-mannosidase A (Aspergillus niger) (UniProt Q9UUZ3); assay: Inhibition of Aspergillus niger beta-mannosidase at 380 uM
T3 sequence (whole entry): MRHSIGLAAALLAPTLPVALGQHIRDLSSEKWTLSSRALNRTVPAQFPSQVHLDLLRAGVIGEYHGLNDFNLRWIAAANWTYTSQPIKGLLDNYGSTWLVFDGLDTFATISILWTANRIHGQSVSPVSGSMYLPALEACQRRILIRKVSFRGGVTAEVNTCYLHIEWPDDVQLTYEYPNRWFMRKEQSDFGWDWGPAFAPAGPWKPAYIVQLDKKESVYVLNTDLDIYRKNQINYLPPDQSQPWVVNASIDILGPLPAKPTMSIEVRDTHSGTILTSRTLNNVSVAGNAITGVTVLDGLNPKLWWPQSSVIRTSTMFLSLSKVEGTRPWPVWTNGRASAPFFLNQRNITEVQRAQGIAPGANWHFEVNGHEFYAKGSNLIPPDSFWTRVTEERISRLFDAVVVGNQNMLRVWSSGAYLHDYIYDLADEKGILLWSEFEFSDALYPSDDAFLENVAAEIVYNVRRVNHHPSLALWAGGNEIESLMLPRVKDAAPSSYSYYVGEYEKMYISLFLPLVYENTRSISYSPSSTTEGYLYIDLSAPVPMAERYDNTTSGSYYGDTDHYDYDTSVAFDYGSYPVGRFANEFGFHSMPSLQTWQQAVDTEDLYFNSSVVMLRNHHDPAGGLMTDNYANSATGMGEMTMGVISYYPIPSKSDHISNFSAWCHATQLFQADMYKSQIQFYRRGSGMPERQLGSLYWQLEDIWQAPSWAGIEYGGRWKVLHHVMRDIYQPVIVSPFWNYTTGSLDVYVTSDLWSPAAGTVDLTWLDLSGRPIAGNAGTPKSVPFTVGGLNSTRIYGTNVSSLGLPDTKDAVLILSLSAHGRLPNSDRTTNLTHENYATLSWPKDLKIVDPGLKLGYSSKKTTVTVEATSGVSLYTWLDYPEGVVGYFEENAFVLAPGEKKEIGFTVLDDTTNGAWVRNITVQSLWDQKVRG
Summary of the method: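 β-Mannosidase was purified from Aspergillus niger. Activity was read colorimetrically as p-nitrophenol release from the p-nitrophenyl glycoside substrate, expressed relative to untreated enzyme over a range of inhibitor concentrations. Kinetics were analysed by Lineweaver-Burk plot.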

Aspergillus niger = assay: Inhibition of Aspergillus niger alpha-galactosidase; summary of the method: as §1

Row | Structure (SMILES) | Activity (Canavalia ensiformis) | Activity (Saccharomyces cerevisiae) | Activity (Prunus dulcis) | Activity [1] | Activity [2] | inhibition [3] | Activity (Aspergillus niger)
1 | OC[C@H]1NC[C@@H](O)[C@@H](O)[C@@H]1O | Active |  |  |  |  |  | 
2 | O[C@H]1[C@H]2[C@H](O)CCCN2C[C@H]1O | Active |  |  |  |  |  | 
3 | OC[C@H]1N[C@H](CO)[C@@H](O)[C@@H]1O |  | Active | Active |  |  |  | 
4 | C[C@H]1N[C@H](CO)[C@@H](O)[C@@H]1O | inactive | inactive | inactive | inactive | Active | 50% | inactive
5 | OC[C@H]1NC[C@@H](O)[C@@H]1O |  | Active | Active |  |  |  | 
